3 compounds from ChEMBL document CHEMBL5705901, “Exploiting selective BCL-2 family inhibitors to dissect cell survival dependencies and define improved strategies for cancer therapy” (Sci Transl Med, 2015) can be followed below.

In data set [1] the test system is NCI-H1650. Put plainly: Synergistic antitumor activity against human NCI-H1650 cells xenografted in SCID-bg mouse assessed as tumor growth delay at 25 mg/kg, po coadministered with docetaxel once daily for 14 days relative to control. Format: functional. The settings on record: time 14 day. The method, boiled down: (§1)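 Xenografts dosed with oral inhibitor plus intravenous docetaxel. TGImax = 100(1 − Tv/Cv), from mean treated and control tumor volumes; TGD = 100(T/C − 1), from median times to reach 1 cm3. Group size 5 mice (NCI-H747, A549-FP3, EBC-1, OVCAR-5), 8 (NCI-H358), 10 (NCI-H1650).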

Data set [2] concerns MDA-MB-231. Kind of data set: Antitumor activity against LC3 positive human MDA-MB-231 cells xenografted in SCID mouse assessed as maximum tumor growth inhibition at 25 mg/kg, po administered daily for 14 days relative to control. The class given is functional. The settings on record: MDA-MB-231, 336 h, time 14 day, read-out: TGI. The method, boiled down: (§2)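 MDA-MB-231 LC3 metastatic breast cancer xenograft, 10 mice per group, with a vehicle control. Dosing: oral agent 25 mg/kg daily for 14 days; docetaxel 7.5 mg/kg iv once; combination gives both regimens. Mean tumor volumes tracked. TGImax = 100(1 − Tv/Cv) from mean treated vs control volumes. TGD = 100(T/C − 1) from median times to reach 1 cm3.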

Data set [3] relates to MDA-MB-231. Put plainly: Synergistic antitumor activity against LC3 positive human MDA-MB-231 cells xenografted in SCID mouse assessed as maximum tumor growth inhibition at 25 mg/kg, po coadministered with docetaxel once daily for 14 days relative to control. Format: functional. The settings on record: MDA-MB-231, 336 h, time 14 day, read-out: TGI. In short, it runs like this: as §2

Data set [4] can be described thus: Toxicity in po dosed SCID mouse assessed as body weight loss relative to control. Format: organism-based. Conditions: in vivo.
Data set [5] in a line: Toxicity in po dosed SCID-bg mouse assessed as body weight loss in presence of docetaxel relative to control. The settings on record: in vivo. The class given is organism-based.
The next data set deals with NCI-H747. Kind of data set: Antitumor activity against human NCI-H747 cells xenografted in po dosed SCID-bg mouse assessed as tumor growth delay relative to control. The class given is functional. In short, it runs like this: (§3)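 Tumor volume-based endpoints. TGD = 100(T/C − 1), where T and C are the median times for the treated and control groups to reach 1 cm3. Groups were five mice for NCI-H747 and OVCAR-5 and eight for NCI-H358. Docetaxel was given intravenously and the test agent orally.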

The test system of data set [6] is EBC-1. Kind of data set: Antitumor activity against human EBC-1 cells xenografted in po dosed SCID-bg mouse assessed as tumor growth delay relative to control. Format: functional.
In data set [7] the test system is EBC-1. Put plainly: Synergistic antitumor activity against human EBC-1 cells xenografted in po dosed SCID-bg mouse assessed as tumor growth delay in presence of docetaxel relative to control. Format: functional. In short, it runs like this: as §1
The subject of data set [8] is OVCAR-5. Put plainly: Antitumor activity against human OVCAR-5 xenografted in po dosed SCID mouse assessed as tumor growth delay relative to control. The class given is functional. The method, boiled down:
as §3

The test system of data set [9] is OVCAR-5. Put plainly: Synergistic antitumor activity against human OVCAR-5 cells xenografted in po dosed SCID mouse assessed as tumor growth delay in presence of docetaxel relative to control. The class given is functional. In short, it runs like this:
as §1

In data set [10] the test system is NCI-H358. Kind of data set: Antitumor activity against human NCI-H358 cells xenografted in po dosed SCID mouse assessed as tumor growth delay relative to control. The class given is functional. The method, boiled down: as §3
Data set [11] relates to NCI-H358. Put plainly: Synergistic antitumor activity against human NCI-H358 cells xenografted in po dosed SCID mouse assessed as maximum tumor growth inhibition in presence of docetaxel relative to control. The class given is functional. The method, boiled down:
as §1

The next data set concerns HCC1806. Kind of data set: Synergistic antiproliferative activity against human HCC1806 cells assessed as reduction in cell viability by measuring bliss sum score incubated for 72 hrs in presence of docetaxel by CellTiter-Glo cell vaibility assay. The class given is functional.
For another data set, the system named is HCC1569. Put plainly: Synergistic antiproliferative activity against human HCC1569 cells assessed as reduction in cell viability by measuring bliss sum score incubated for 72 hrs in presence of docetaxel by CellTiter-Glo cell vaibility assay. The class given is functional.
A short description of data set [12]: Synergistic antiproliferative activity against human HCC1500 cells assessed as reduction in cell viability by measuring bliss sum score incubated for 72 hrs in presence of docetaxel by CellTiter-Glo cell vaibility assay. The class given is functional.
In a further data set the test system is HCC1937. Kind of data set: Synergistic antiproliferative activity against human HCC1937 cells assessed as reduction in cell viability by measuring bliss sum score incubated for 72 hrs in presence of docetaxel by CellTiter-Glo cell vaibility assay. Format: functional.
Another data set has as its system HCC1143. Put plainly: Synergistic antiproliferative activity against human HCC1143 cells assessed as reduction in cell viability by measuring bliss sum score incubated for 72 hrs in presence of docetaxel by CellTiter-Glo cell vaibility assay. The class given is functional.
The next data set concerns LXFL 529. Kind of data set: Synergistic antiproliferative activity against human LXFL 529 cells assessed as reduction in cell viability by measuring bliss sum score incubated for 72 hrs in presence of docetaxel by CellTiter-Glo cell vaibility assay. Format: functional.
Another data set has as its system A549. Kind of data set: Synergistic antiproliferative activity against human A549 cells assessed as reduction in cell viability by measuring bliss sum score incubated for 72 hrs in presence of docetaxel by CellTiter-Glo cell vaibility assay. Format: functional.
Data set [13] deals with NCI-H1650. Put plainly: Synergistic antiproliferative activity against human NCI-H1650 cells assessed as reduction in cell viability by measuring bliss sum score incubated for 72 hrs in presence of docetaxel by CellTiter-Glo cell vaibility assay. Format: functional.
A further data set relates to NCI-H1299. Put plainly: Synergistic antiproliferative activity against human NCI-H1299 cells assessed as reduction in cell viability by measuring bliss sum score incubated for 72 hrs in presence of docetaxel by CellTiter-Glo cell vaibility assay. Format: functional.
Data set [14] in a line: Antagonistic antiproliferative activity against […] (unknown origin) cells assessed as reduction in cell viability by measuring bliss sum score incubated for 72 hrs in presence of docetaxel by CellTiter-Glo cell vaibility assay. The class given is functional.
Data set [15] deals with ZR-75-1. Put plainly: Induction of apoptosis in human ZR-75-1 cells assessed as increase in caspase cleavage incubated for 48 hrs in presence of docetaxel by immunoblot analysis. Format: functional, cell-based.
Data set [16] has as its system ZR-75-1. Put plainly: Induction of apoptosis in human ZR-75-1 cells assessed as poly(ADP-ribose) polymerase cleavage incubated for 48 hrs in presence of docetaxel by immunoblot analysis. Format: functional, cell-based.
A further data set deals with MCF7. Put plainly: Induction of apoptosis in human MCF7 cells expressing luciferase assessed as accumulation of cells with sub-G0-G1 DNA content at 1 uM incubated for 48 hrs in presence of docetaxel by flow cytometric analysis. Format: functional, cell-based.
A further data set has as its system MDA-MB-453. Put plainly: Induction of apoptosis in human MDA-MB-453 cells assessed as accumulation of cells with sub-G0-G1 DNA content at 1 uM incubated for 48 hrs in presence of docetaxel by flow cytometric analysis. The class given is functional, cell-based.
Another data set concerns HCC38. Kind of data set: Induction of apoptosis in human HCC38 cells assessed as accumulation of cells with sub-G0-G1 DNA content at 1 uM incubated for 48 hrs in presence of docetaxel by flow cytometric analysis. Format: functional, cell-based.
A further data set concerns HCC1428. Put plainly: Induction of apoptosis in human HCC1428 cells assessed as accumulation of cells with sub-G0-G1 DNA content at 1 uM incubated for 48 hrs in presence of docetaxel by flow cytometric analysis. Format: functional, cell-based.
The subject of the next data set is HCC1954. Put plainly: Induction of apoptosis in human HCC1954 cells assessed as accumulation of cells with sub-G0-G1 DNA content at 1 uM incubated for 48 hrs in presence of docetaxel by flow cytometric analysis. The class given is functional, cell-based.
The next data set concerns MX1. Kind of data set: Induction of apoptosis in human MX1 cells assessed as accumulation of cells with sub-G0-G1 DNA content at 1 uM incubated for 48 hrs in presence of docetaxel by flow cytometric analysis. The class given is functional, cell-based.

The source made the active and inactive calls. The rule behind the calls is not given here. Some results are limits rather than exact numbers.

Take `Cc1c(-c2ccc(N3CCc4cccc(C(=O)Nc5nc6ccccc6s5)c4C3)nc2C(=O)O)cnn1CC12CC3CC(CC(C3)C1)C2`: the Activity is 170% in the data set on NCI-H1650 [1]; under 9% in [4]; under 9% in data set [5]; 33% in the data set with NCI-H747; 22% with EBC-1 [6]; 94% in the data set with EBC-1 [7]. Further, the Activity in the data set with OVCAR-5 [8] was found to be 54%; in the data set with OVCAR-5 [9] it was 85%; in the data set with NCI-H358 [10], 80%. Besides, the inhibition in vivo at 25 mg/kg was determined as 55% with MDA-MB-231 [2] and 93% in the data set on MDA-MB-231 [3]. In the data set on NCI-H358 [11], the inhibition of tumour growth (TGI) was found to be 91%.
As for `CN(C)CC#Cc1ccc(OCCCc2sc(N3CCc4cccc(C(=O)Nc5nc6ccccc6s5)c4C3)nc2C(=O)O)c(F)c1` [A-1155463], the Activity_index in the data set with HCC1806 is 224; in the data set on HCC1569, 185; in [12], 146; in the data set on HCC1937, 332; in the data set on HCC1143, 195; with LXFL 529, 734. The Activity_index in the data set on A549 is given as 137; with NCI-H1650 [13], 312; with NCI-H1299, 302; in data set [14], -269.
As to `CC1(C)CCC(c2ccc(Cl)cc2)=C(CN2CCN(c3ccc(C(=O)NS(=O)(=O)c4ccc(N[C@H](CCN5CCOCC5)CSc5ccccc5)c(S(=O)(=O)C(F)(F)F)c4)cc3)CC2)C1` [NAVITOCLAX], the outcome in the data set on ZR-75-1 [15], in the data set on ZR-75-1 [16], with MCF7, in the data set on MDA-MB-453, in the data set on HCC38 and in the data set on HCC1428 was Active. Further, the outcome in the data set with HCC1954 and in the data set on MX1 was Active.
